According to ChEMBL document CHEMBL4330094, “Potent Metabolic Sialylation Inhibitors Based on C-5-Modified Fluorinated Sialic Acids” (J Med Chem, 2019):
Active and inactive are the calls of the source. The calls are words filed in the database; no cut-off is given here.

Tests used:
[1] = system: B16-F10; experiment: Effect on total cell surface glycosylation in mouse B16F10 cells assessed as inhibition of biotinylated PHA-L lectin binding at 102.4 uM after 3 days by flow cytometry; assay type: cell-based; conditions: b16-f10, 72 h
How it was run: (§1)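 B16-F10 cells were exposed 3 days to 102.4 µM compound or DMSO. Staining used biotinylated lectins (AAL 5, PNA 5, GSL-I 1, LCA 1, PHA-L 1, PSA 1, SJA 1, WGA 1 µg/ml) in carbo-free blocking buffer with 1 mM CaCl and 1 mM MgCl for 45-60 min at 4 °C, then streptavidin-PE for 20 min at 4 °C. Flow cytometry read-out was MFI, mean ± SEM from two independent experiments.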

[2] = Inhibition of sialyltransferase in HEK293 cells assessed as decrease in lectin binding after 3 days by biotinylated MAL2 lectin and streptavidin-PE based flow cytometry; assay type: cell-based, Homo sapiens
How it was run: (§2)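 Each cell line was incubated 3 days with increasing compound concentrations or equivalent DMSO. Cells were stained with biotinylated MALII (5 µg/ml) in carbo-free blocking buffer with 1 mM CaCl/MgCl for 45-60 min at 4 °C, washed in PBS/1% BSA/0.02% azide, then stained with streptavidin-PE for 20 min at 4 °C. For flow cytometry, MFI was normalized to control as % lectin binding.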

[3] = system: B16-F10; experiment: Effect on total cell surface glycosylation in mouse B16F10 cells assessed as inhibition of biotinylated PSA-lectin binding at 102.4 uM after 3 days by flow cytometry; assay type: cell-based; conditions: b16-f10, 72 h; how it was run: as §1
[4] = Inhibition of sialyltransferase in human HeLa cells assessed as decrease in lectin binding after 3 days by biotinylated MAL2 lectin and streptavidin-PE based flow cytometry; assay type: cell-based; how it was run: as §2
[5] = system: B16-F10; experiment: Effect on total cell surface glycosylation in mouse B16F10 cells assessed as inhibition of biotinylated WGA-lectin binding at 102.4 uM after 3 days by flow cytometry; assay type: cell-based; conditions: b16-f10, 72 h; how it was run: as §1
[6] = system: B16-F10; experiment: Cytotoxicity against mouse B16F10 cells assessed as reduction in metabolic activity at 204.8 uM after 3 days by MTT assay; assay type: ADME, cell-based; conditions: b16-f10, 72 h
[7] = system: B16-F10; experiment: Effect on total cell surface glycosylation in mouse B16F10 cells assessed as inhibition of biotinylated LCA-lectin binding at 102.4 uM after 3 days by flow cytometry; assay type: cell-based; conditions: b16-f10, 72 h; how it was run: as §1
[8] = system: B16-F10; experiment: Inhibition of sialyltransferase in mouse B16-F10 cells assessed as recovery time for sialylation at 25.6 uM pretreated for 3 days followed by washing and re-seeding and measured after 6 days by biotinylated MAL2 lectin-based flow cytometry; assay type: cell-based
How it was run: (§3)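 B16-F10 cells were pretreated 3 days with 25.6 or 51.2 µM compound or DMSO, washed, reseeded, and sampled daily for 6 days. They were stained with biotinylated MALII (5 µg/ml, 45-60 min, 4 °C) plus streptavidin-PE. Flow cytometry MFI was normalized to control as % lectin binding.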

[9] = Inhibition of sialyltransferase in mouse 9464D cells assessed as decrease in lectin binding after 3 days by biotinylated MAL2 lectin and streptavidin-PE based flow cytometry; assay type: cell-based; how it was run: as §2
[10] = Inhibition of sialyltransferase in mouse EL4 cells assessed as decrease in lectin binding after 3 days by biotinylated MAL2 lectin and streptavidin-PE based flow cytometry; assay type: cell-based; how it was run: as §2
[11] = system: B16-F10; experiment: Effect on total cell surface glycosylation in mouse B16F10 cells assessed as inhibition of biotinylated GSL1-lectin binding at 102.4 uM after 3 days by flow cytometry; assay type: cell-based; conditions: b16-f10, 72 h; how it was run: as §1
[12] = system: B16-F10; experiment: Effect on total cell surface glycosylation in mouse B16F10 cells assessed as inhibition of biotinylated PNA lectin binding at 102.4 uM after 3 days by flow cytometry; assay type: cell-based; conditions: b16-f10, 72 h; how it was run: as §1
[13] = system: B16-F10; experiment: Relative inhibitory potency, ratio of SiaFAc to compound EC50 for inhibition of sialyltransferase in mouse B16-F10 cells; assay type: cell-based
[14] = system: B16-F10; experiment: Cytotoxicity against mouse B16F10 cells assessed as reduction in metabolic activity at <51.2 uM after 3 days by MTT assay; assay type: ADME, cell-based; conditions: b16-f10, 72 h
[15] = system: B16-F10; experiment: Effect on total cell surface glycosylation in mouse B16F10 cells assessed as inhibition of biotinylated AAL-lectin binding at 102.4 uM after 3 days by flow cytometry; assay type: cell-based; conditions: b16-f10, 72 h; how it was run: as §1
[16] = Inhibition of sialyltransferase in human THP1 cells assessed as decrease in lectin binding after 3 days by biotinylated MAL2 lectin and streptavidin-PE based flow cytometry; assay type: cell-based; how it was run: as §2
[17] = system: B16-F10; experiment: Effect on total cell surface glycosylation in mouse B16F10 cells assessed as inhibition of biotinylated SJA-lectin binding at 102.4 uM after 3 days by flow cytometry; assay type: cell-based; conditions: b16-f10, 72 h; how it was run: as §1
[18] = system: B16-F10; experiment: Inhibition of sialyltransferase in mouse B16-F10 cells assessed as recovery time for sialylation at 51.2 uM pretreated for 3 days followed by washing and re-seeding and measured after 6 days by biotinylated MAL2 lectin-based flow cytometry; assay type: cell-based; how it was run: as §3
[19] = Inhibition of sialyltransferase in mouse B16F10 cells assessed as decrease in lectin binding after 3 days by biotinylated MAL2 lectin and streptavidin-PE based flow cytometry; assay type: cell-based; how it was run: as §2

Structure (SMILES)	Activity [1]	EC50 [2]	Activity [3]	EC50 [4]	Activity [5]	Activity [6]	Activity [7]	sialylation recovery time [8]	EC50 [9]	EC50 [10]	Activity [11]	Activity [12]	Ratio EC50 [13]	Activity [14]	Activity [15]	EC50 [16]	Activity [17]	TIME [18]	EC50 [19]
COC(=O)C1(OC(C)=O)O[C@@H]([C@H](OC(C)=O)[C@@H](COC(C)=O)OC(C)=O)[C@H](NC(=O)C(F)(F)F)[C@@H](OC(C)=O)[C@H]1F (stereo partly drawn)	Non-Toxic	42.8 µM	Non-Toxic	25.5 µM	Non-Toxic	Non-Toxic	Non-Toxic	Active	46.5 µM	> 102 µM	Non-Toxic	Non-Toxic	2	Non-Toxic	Non-Toxic	3.3 µM	Non-Toxic	48 to 72 h	14.3 µM
COC(=O)C1(OC(C)=O)O[C@@H]([C@H](OC(C)=O)[C@@H](COC(C)=O)OC(C)=O)[C@H](NC(=O)OCC(C)C)[C@@H](OC(C)=O)[C@H]1F (stereo partly drawn)	Non-Toxic	11.4 µM	Non-Toxic	5.15 µM	Non-Toxic	Non-Toxic	Non-Toxic	Active	24.4 µM	51.8 µM	Non-Toxic	Non-Toxic	8	Non-Toxic	Non-Toxic	0.5 µM	Non-Toxic	120 to 144 h	3.33 µM
COC(=O)N[C@H]1[C@H]([C@H](OC(C)=O)[C@@H](COC(C)=O)OC(C)=O)OC(OC(C)=O)(C(=O)OC)[C@H](F)[C@@H]1OC(C)=O (stereo partly drawn)	Non-Toxic	3.31 µM	Non-Toxic	6.33 µM	Non-Toxic	Non-Toxic	Non-Toxic	Active	18.3 µM	59.2 µM	Non-Toxic	Non-Toxic	5	Non-Toxic	Non-Toxic	1.98 µM	Non-Toxic	120 to 144 h	4.89 µM
COC(=O)C1(OC(C)=O)O[C@@H]([C@H](OC(C)=O)[C@@H](COC(C)=O)OC(C)=O)[C@H](NC(=O)OCCF)[C@@H](OC(C)=O)[C@H]1F (stereo partly drawn)													21						1.25 µM
COC(=O)C1(OC(C)=O)O[C@@H]([C@H](OC(C)=O)[C@@H](COC(C)=O)OC(C)=O)[C@H](NC(=O)CCl)[C@@H](OC(C)=O)[C@H]1F (stereo partly drawn)													1					48 to 72 h	18 µM
COC(=O)C1(OC(C)=O)O[C@@H]([C@H](OC(C)=O)[C@@H](COC(C)=O)OC(C)=O)[C@H](NC(=O)COC(C)=O)[C@@H](OC(C)=O)[C@H]1F (stereo partly drawn)	Non-Toxic	53.6 µM	Non-Toxic	16.6 µM	Non-Toxic	Non-Toxic	Non-Toxic	Active	> 102 µM	> 102 µM	Non-Toxic	Non-Toxic	5	Non-Toxic	Non-Toxic	4.24 µM	Non-Toxic	48 to 72 h	4.98 µM
C=CCOC(=O)N[C@H]1[C@H]([C@H](OC(C)=O)[C@@H](COC(C)=O)OC(C)=O)OC(OC(C)=O)(C(=O)OC)[C@H](F)[C@@H]1OC(C)=O (stereo partly drawn)	Non-Toxic	1.83 µM	Non-Toxic	1.77 µM	Non-Toxic	Non-Toxic	Non-Toxic	Active	6.91 µM	39.9 µM	Non-Toxic	Non-Toxic	19	Non-Toxic	Non-Toxic	0.41 µM	Non-Toxic	120 to 144 h	1.39 µM
COCCOC(=O)N[C@H]1[C@H]([C@H](OC(C)=O)[C@@H](COC(C)=O)OC(C)=O)OC(OC(C)=O)(C(=O)OC)[C@H](F)[C@@H]1OC(C)=O (stereo partly drawn)										≥ 50 µM			1						25.5 µM
COC(=O)C1(OC(C)=O)O[C@@H]([C@H](OC(C)=O)[C@@H](COC(C)=O)OC(C)=O)[C@H](NC(=O)OC(C)(C)C)[C@@H](OC(C)=O)[C@H]1F (stereo partly drawn)	Non-Toxic	10.4 µM	Non-Toxic	12.8 µM	Non-Toxic	Non-Toxic	Non-Toxic	Active	36.5 µM	54.6 µM	Non-Toxic	Non-Toxic	8	Non-Toxic	Non-Toxic	1.28 µM	Non-Toxic	120 to 144 h	3.48 µM
COC(=O)C1(OC(C)=O)O[C@@H]([C@H](OC(C)=O)[C@@H](COC(C)=O)OC(C)=O)[C@H](NC(=O)OCc2ccccc2)[C@@H](OC(C)=O)[C@H]1F (stereo partly drawn)													2						14.5 µM
COC(=O)C1(OC(C)=O)O[C@@H]([C@H](OC(C)=O)[C@@H](COC(C)=O)OC(C)=O)[C@H](NC(=O)OCC(Cl)(Cl)Cl)[C@@H](OC(C)=O)[C@H]1F (stereo partly drawn)													7						3.83 µM
CCCCOC(=O)N[C@H]1[C@H]([C@H](OC(C)=O)[C@@H](COC(C)=O)OC(C)=O)OC(OC(C)=O)(C(=O)OC)[C@H](F)[C@@H]1OC(C)=O (stereo partly drawn)													4						7.45 µM
